Measured values as given in ChEMBL document CHEMBL2396611, “Synthesis and mechanism of hypoglycemic activity of benzothiazole derivatives” (J Med Chem, 2013).
One block for each compound: values may come before it. Activity calls are given as the source filed them. No cut-off for these calls is given here.

Assays:
[1] = molecular target: 5'-AMP-activated protein kinase catalytic subunit alpha-2 (Rattus norvegicus) (UniProt Q09137); assay: (§1) Activation of AMPK in rat L6 cells assessed as increase of [3H]dGlc uptake after 5 hrs; assay type: cell-based
Outline: (§2)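 Fully differentiated L6 myotubes preincubated 24 h in αMEM with 2% FCS and 23.0 mmol/L D-glucose, then 4 h serum-free with 0.5% BSA. Compound or DMSO vehicle given for the indicated times or concentrations. Uptake read after 5 min at room temperature in PBS pH 7.4 with 0.1 mmol/L dGlc and 1.3 μCi/mL [3H]dGlc, by scintillation of SDS lysates. Zero-time basal rate set as 100%; n=6.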

[2] = molecular target: 5'-AMP-activated protein kinase catalytic subunit alpha-2 (Rattus norvegicus) (UniProt Q09137); assay: Activation of AMPK in rat L6 cells assessed as increase of [3H]dGlc uptake at 10 to 200 uM; assay type: cell-based; conditions: TDE = time-dependent effect; outline: as §2
[3] = molecular target: 5'-AMP-activated protein kinase catalytic subunit alpha-2 (Rattus norvegicus) (UniProt Q09137); assay: Activation of AMPK in rat L6 cells assessed as increase of [3H]dGlc uptake at 5 uM after 5 hrs relative to control; assay type: cell-based; outline: as §2
[4] = molecular target: 5'-AMP-activated protein kinase catalytic subunit alpha-2 (Homo sapiens) (UniProt P54646); assay: Activation of human recombinant AMPK at 20 uM after 30 mins relative to control
Outline: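 Recombinant human full-length AMPK assayed with a commercial luminescent kit. Compound at 20 μM or DMSO vehicle (1% v/v) added to the reaction mix for 30 min at ambient temperature. Activity read by luminometer against a calibration curve; basal activity with DMSO set as 100%.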

[5] = test system: L6; assay: Activation of AMPKalpha in rat L6 cells assessed as phosphorylation at Thr172 at 150 uM after 40 mins to 5 hrs by Western blot analysis; assay type: cell-based
Outline: (§3)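 L6 myotubes exposed for the indicated times to test compound (100 μM in the first series; 50–150 μM in the second) or 4 mM AICAR. Whole-cell lysates immunoblotted for pThr172-AMPKα, AMPKα and α-tubulin; band densities from three independent experiments vs respective controls.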

[6] = molecular target: 5'-AMP-activated protein kinase catalytic subunit alpha-2 (Rattus norvegicus) (UniProt Q09137); assay: Activation of AMPK in rat L6 cells assessed as increase of [3H]dGlc uptake at 150 uM after 5 hrs relative to control; assay type: cell-based; outline: as §2
[7] = molecular target: 5'-AMP-activated protein kinase catalytic subunit alpha-2 (Rattus norvegicus) (UniProt Q09137); assay: Activation of AMPK in rat L6 cells assessed as increase of [3H]dGlc uptake at 50 uM after 5 hrs relative to control; assay type: cell-based; outline: as §2
[8] = test system: L6; assay: Activation of AMPKalpha in rat L6 cells assessed as phosphorylation at Thr172 at 100 uM after 60 mins by Western blot analysis; assay type: cell-based; outline: as §3
[9] = test system: L6; assay: Effect on […] level in rat L6 cells at 3.5 mmol/L after 20 mins in presence of HCGM (reference value: 23 mmol/L); assay type: ADME, cell-based; conditions: l6, 20 min, 3500 µM
Outline: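 Fully differentiated L6 myotubes preconditioned in medium with 23.0 mmol/L D-glucose, then exposed 20 min. Cells washed in cold 0.15 M Tris-HCl pH 7.75, extracted with ice-cold 0.5% TCA, diluted in Tris-HCl and spun 12,000 rpm, 30 min, 4 °C. Supernatant ATP measured by colorimetric kit, expressed per mg protein. Mean ± SEM; two-tailed t test against untreated 23.0 mmol/L glucose cells.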

[10] = molecular target: 5'-AMP-activated protein kinase catalytic subunit alpha-2 (Rattus norvegicus) (UniProt Q09137); assay: Activation of AMPK in rat L6 cells assessed as increase of [3H]dGlc uptake at 100 uM after 5 hrs in absence of insulin; assay type: cell-based; outline: as §2
[11] = molecular target: 5'-AMP-activated protein kinase catalytic subunit alpha-2 (Rattus norvegicus, UniProt Q09137); assay: as §1; assay type: cell-based; outline: as §2
[12] = molecular target: 5'-AMP-activated protein kinase catalytic subunit alpha-2 (Rattus norvegicus) (UniProt Q09137); assay: Activation of AMPK in rat L6 cells assessed as increase of [3H]dGlc uptake at 100 uM after 24 hrs; assay type: cell-based; outline: as §2
[13] = test system: L6; assay: Activation of AMPKalpha in rat L6 cells assessed as phosphorylation at Thr172 at 100 uM after 24 hrs by Western blot analysis; assay type: cell-based; outline: as §3
[14] = Lipophilicity, log P of the compound; assay type: physicochemical; conditions: octanol/water
[15] = molecular target: 5'-AMP-activated protein kinase catalytic subunit alpha-2 (Rattus norvegicus) (UniProt Q09137); assay: Activation of AMPK in rat L6 cells assessed as increase of [3H]dGlc uptake at > 0.5 mmol/L after 5 hrs; assay type: cell-based
[16] = molecular target: 5'-AMP-activated protein kinase catalytic subunit alpha-2 (Rattus norvegicus) (UniProt Q09137); assay: Activation of AMPK in rat L6 cells assessed as phosphorylation at Thr172 at > 0.5 mmol/L after 5 hrs by Western blot analysis; assay type: cell-based
[17] = test system: L6; assay: Activation of AMPKalpha in rat L6 cells assessed as phosphorylation at Thr172 at 100 uM up to 5 hrs by Western blot analysis; assay type: cell-based; outline: as §3
[18] = molecular target: 5'-AMP-activated protein kinase catalytic subunit alpha-2 (Rattus norvegicus) (UniProt Q09137); assay: Activation of AMPK in rat L6 cells assessed as increase of [3H]dGlc uptake at 100 uM after 10 to 40 hrs; assay type: cell-based; outline: as §2
[19] = test system: L6; assay: Effect on ATP/AMP ratio in rat L6 cells at >100 uM; assay type: ADME, cell-based
[20] = test system: L6; assay: Activation of AMPKalpha in rat L6 cells assessed as phosphorylation at Thr172 at 100 uM after 40 mins by Western blot analysis; assay type: cell-based; outline: as §3

5'-AMP-activated protein kinase catalytic subunit alpha-2, sequence (Q09137 whole entry): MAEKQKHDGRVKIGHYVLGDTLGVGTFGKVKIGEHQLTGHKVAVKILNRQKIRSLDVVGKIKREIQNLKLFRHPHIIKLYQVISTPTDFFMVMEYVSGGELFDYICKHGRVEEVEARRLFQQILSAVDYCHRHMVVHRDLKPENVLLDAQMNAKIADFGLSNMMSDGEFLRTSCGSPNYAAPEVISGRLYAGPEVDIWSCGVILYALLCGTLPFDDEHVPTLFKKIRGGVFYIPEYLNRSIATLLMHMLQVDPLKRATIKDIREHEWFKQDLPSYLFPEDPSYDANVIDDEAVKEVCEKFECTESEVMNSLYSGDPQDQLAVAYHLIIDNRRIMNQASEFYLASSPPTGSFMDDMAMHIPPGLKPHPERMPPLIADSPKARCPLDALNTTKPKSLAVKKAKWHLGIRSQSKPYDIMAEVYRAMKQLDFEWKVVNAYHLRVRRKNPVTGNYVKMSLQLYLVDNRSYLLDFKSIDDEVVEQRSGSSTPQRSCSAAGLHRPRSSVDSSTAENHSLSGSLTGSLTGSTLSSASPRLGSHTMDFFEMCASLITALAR
5'-AMP-activated protein kinase catalytic subunit alpha-2 (Rattus norvegicus), sequence (Q09137 whole entry): as above
5'-AMP-activated protein kinase catalytic subunit alpha-2 (Homo sapiens), sequence (P54646 whole entry, looked up): as the sequence (Q09137 whole entry) above, with V114M, Q150H, I241V, T348S, M355S, V502F, S505T, N509S, A528V, A549T counted along it

Activity [6]: 189%
Compound: CCOc1ccc2nc(SSc3nc4ccc(OCC)cc4s3)sc2c1
Activity [5]: Active

Activity [10]: Active
EC50 [11]: 76.1 µM
Activity [12]: Active
logP [14]: 3.17
Compound: CCOc1ccc2nc(S)sc2c1
Activity [13]: Active

Activity [15]: Active
Activity [16]: Active
Compound: NC1=NC(=O)/C(=C\C=C\c2ccc([N+](=O)[O-])o2)S1

logP [14]: 1.96
Compound: Oc1ccc2nc(S)sc2c1

Activity [18]: inactive
EC50 [11]: 61.5 µM
Compound: CCC1SC(N)=NC1=O (centres undefined)
Activity [17]: inactive
Activity [19]: Toxic
Activity [20]: Active

Further lines, the compound ahead of its results:

Compound: Cc1cc(-c2ccc(/C=C3/S/C(=N\c4ccc(Cl)c(C(=O)O)c4)NC3=O)o2)c([N+](=O)[O-])cc1C
Activity [1]: Dose-dependent effect
Activity [2]: tde
fold change (FC) [3]: 1.4
fold change (FC) [4]: 2.04

Compound: CCOc1ccc2nc(SCCC(=O)O)sc2c1
fold change (FC) [7]: 1.8
Activity [8]: Active

Compound: O=[N+]([O-])c1ccc(O)c([N+](=O)[O-])c1 [2,4-DINITROPHENOL]
Activity [9]: 0.42 mmol/mg

Compound: Oc1nc2ccc(Br)cc2s1
Activity [10]: Active
EC50 [11]: 72.9 µM
Activity [12]: Active
Activity [13]: Active

Compound: CCCNC(=O)CSc1nc2ccc(OCC)cc2s1
Activity [17]: Active
Activity [1]: Dose-dependent effect
Activity [2]: tde
